The entries come from a sample that favours hits as a whole.
Dynein cargo inh = blocks dynein driven cargo transport along microtubules. 3617.4 mouse cells, GR-EGFP nuclear translocation imaging; test concentration mostly 20 µM; stimulated with dexamethasone, 1 µM; active compounds read low. z-score, hits read low. hit rate 0.47% among 220,000. AID 1381;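 active = plate z-score of nuclear minus cytoplasmic receptor signal below a set negative limit, without overly bright fluorescence or cell loss, cut at about -3.5 in these data, passing the limit was not always enough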;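 note: z-score of nuclear minus cytoplasmic ring GR-EGFP intensity difference per well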
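Also added: dexamethasone, 1.0 µM final. Medium: tet-free, stripped-serum medium. Detection: fixed, Hoechst-stained cells imaged at 10x for EGFP. Read-out: nuclear-to-cytoplasmic GR-EGFP distribution per well. Times: induction 48 h, compound 1 h, agonist 30 min.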
CHOP UPR activ = apoptotic UPR (CHOP) activation. activation, % at 10 µM. hit rate 0.34% among 330,000. CHO-CHOP luciferase reporter, luminescence; percent of tunicamycin response over DMSO baseline;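 active = at 10 µM dose, activation of 40% or more, normalized to positive control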;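 note: 100% = tunicamycin at 10 µg/mL and 0% = DMSO alone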
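Evaluation: % reporter activation, DMSO baseline versus tunicamycin full activation; System: CHO-CHOP luciferase reporter cell line; Input: 500 cells/well; Incubation: 6 h compound treatment, 37 °C; Measured by: Steady-Glo luciferase luminescence; Dosing: one dose, 10 µM in 0.5% DMSO; Buffer or medium: F12 medium, 10% FBS; Benchmarks: positive tunicamycin 10 µg/mL, negative DMSO alone.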
B2AR ag = activates human beta-2 adrenergic receptor causing internalization; P07550; Am2.2-beta2AR cells, FAP receptor internalization, flow cytometry; response, % (test concentration not listed); hit rate 0.43% among 340,000;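 active = response above a set limit, near 3 SD of response in nonfluorescent compounds, cut at about 42% in these data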
Target sequence (P07550 whole entry, looked up): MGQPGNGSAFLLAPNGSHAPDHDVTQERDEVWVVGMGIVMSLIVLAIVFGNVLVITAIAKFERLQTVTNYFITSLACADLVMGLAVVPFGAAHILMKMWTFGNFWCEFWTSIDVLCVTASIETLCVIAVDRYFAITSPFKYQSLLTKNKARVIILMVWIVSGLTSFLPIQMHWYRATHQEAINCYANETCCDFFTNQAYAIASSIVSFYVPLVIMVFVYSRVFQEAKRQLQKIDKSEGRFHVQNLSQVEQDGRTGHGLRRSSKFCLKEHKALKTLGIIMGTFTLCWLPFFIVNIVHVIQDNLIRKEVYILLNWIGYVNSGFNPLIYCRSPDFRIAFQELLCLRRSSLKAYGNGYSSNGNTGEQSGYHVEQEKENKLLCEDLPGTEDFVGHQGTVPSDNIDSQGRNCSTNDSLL
pCIP destab = lowers stability of the mouse p/CIP coactivator protein | F442A p/CIP-EGFP cells, EGFP fluorescence, 16 h | decrease of EGFP signal, % at 10 µM | hit rate 0.01% among 290,000 | AID 1984;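 active = EGFP signal decrease of at least 30% at 10 µM or well 3 SD below plate mean, unless failing retest; inactive = the rest, including hits failing retest or dose response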
CHOP inhibitor = blocks CHOP induction under ER stress; CHO-K1 CHOP-promoter luciferase, tunicamycin-induced, 15-18 h; inhibition, % at 10 µM; hit rate 3.8% among 220,000;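 active = compounds that reduced the stress-induced luciferase reporter signal by more than about 70% of percent inhibition, limit read from the data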;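 note: 0% = tunicamycin plus vehicle and 100% = wells without tunicamycin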
UPR XBP1 act = adaptive UPR (XBP1) activation. hit rate 0.33% among 330,000. CHO-XBP1 luciferase reporter, IRE1-XBP1 UPR activation, luminescence; percent of tunicamycin response, DMSO as zero. activation, % at 20 µM;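 active = versus positive control, 20 µM dose yields 30% or more activation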;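 note: 100% = tunicamycin at 10 µg/mL and 0% = DMSO only wells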
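Material: CHO cell line with stable XBP1 luciferase reporter; schedule: 16-18 h cell attachment at 37 °C, then 6 h compound exposure; signal: glow luminescence from Steady-Glo reagent; medium: serum-containing F12 medium, 10% FBS; benchmarks: tunicamycin 10 µg/mL and vehicle-only wells; read-out: percent activation relative to tunicamycin reference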
The depositor's hits bear a star.

Screening N#Cc1ccc(N=c2ssnc2Cl)cc1 returned Dynein cargo inh 0.95, CHOP UPR activ 4, B2AR ag 4, pCIP destab -4, CHOP inhibitor 86* and UPR XBP1 act -2.
For COc1ccc(-c2nnn(CC(=O)N3CCN(c4ccc(F)cc4)CC3)n2)cc1 the results were Dynein cargo inh 0.71, CHOP UPR activ -1, B2AR ag -4, pCIP destab -8, CHOP inhibitor 4 and UPR XBP1 act -2.
For Cc1ccc(Cl)cc1NC(=O)COC(=O)CC1CCCCC1 the results were CHOP UPR activ 1, B2AR ag 3 and UPR XBP1 act 1.
`Cc1occc1-c1nnc(SCC(=O)Nc2nc(-c3ccccc3)cs2)o1` gave Dynein cargo inh -0.022, CHOP UPR activ 4, B2AR ag -4, pCIP destab 4, CHOP inhibitor 72* and UPR XBP1 act 1.
Cc1ccc(C2=Nc3ccccc3N=C(c3ccco3)C2)c(O)c1 was read as Dynein cargo inh inactive, CHOP UPR activ -4, B2AR ag -8, pCIP destab -12, CHOP inhibitor 72* and UPR XBP1 act -7.
`CCOc1cccc(-c2nc(C(N)=O)c3[nH]c(=O)n(-c4cccc(Cl)c4)c3n2)c1O` gave Dynein cargo inh -0.68, CHOP UPR activ 1, B2AR ag -11, pCIP destab -6, CHOP inhibitor 95* and UPR XBP1 act 3.
CC(C)c1ccc(OCc2ccc(C(=O)NN3CCN(C)CC3)o2)cc1 was read as Dynein cargo inh -0.046, CHOP UPR activ 3, B2AR ag 2, pCIP destab -3, CHOP inhibitor -22 and UPR XBP1 act 1.
COc1ccccc1OCCSc1nc2ccccc2c(=O)[nH]1 was read as Dynein cargo inh -0.044, CHOP UPR activ 3, B2AR ag -2, pCIP destab 6, CHOP inhibitor -2 and UPR XBP1 act 3.
CC(C)(C)c1ccc(C(=O)Nc2nnc(Cc3c[nH]c4ccccc34)s2)cc1 was read as Dynein cargo inh 0.54, CHOP UPR activ 3, B2AR ag 2, pCIP destab -5, CHOP inhibitor 75* and UPR XBP1 act 0.
For CC(NCC(O)COC1CCC(C(C)(C)C)CC1)c1ccccc1 (stereo unspecified) the results were Dynein cargo inh 0.56, CHOP UPR activ 1, B2AR ag 24, pCIP destab -10, CHOP inhibitor 90* and UPR XBP1 act 2.
CCOc1ccc(S(=O)(=O)Nc2ccc(C(=O)NCC(c3ccco3)N3CCCCC3)cc2)cc1 (stereo unspecified) was read as CHOP UPR activ -2, B2AR ag 4 and UPR XBP1 act 2.
COc1cc(/C=C/C(=O)Nc2nnc(CC(C)(C)C)s2)cc(OC)c1OC was read as Dynein cargo inh 0.71, CHOP UPR activ 1, B2AR ag 8, pCIP destab 2, CHOP inhibitor 90* and UPR XBP1 act -1.
`CCCCCCOc1ccc(-c2ccc(C#N)cn2)cc1` gave Dynein cargo inh 2.5, CHOP UPR activ 1, B2AR ag 1, pCIP destab -6, CHOP inhibitor 74* and UPR XBP1 act -2.
For O=C(NCCCN1CCCC1)c1ccc(CS(=O)(=O)c2ccc(Cl)cc2)o1 the results were CHOP UPR activ 2, B2AR ag 1, pCIP destab 4 and UPR XBP1 act -4.
For O=S(=O)(c1ccc(Cl)c(Cl)c1)c1snnc1-c1ccccc1 the results were Dynein cargo inh -4*, B2AR ag 18, pCIP destab 7 and CHOP inhibitor 54.
`c1ccc(CC2CCN(C3=Nc4cccc5cccc3c45)CC2)cc1` gave Dynein cargo inh 0.17, CHOP UPR activ 5, B2AR ag 9, pCIP destab -7, CHOP inhibitor 88* and UPR XBP1 act 1.
Cc1nn(CC(=O)Nc2cccnc2)c(=O)c2ccccc12 was read as Dynein cargo inh -0.36, CHOP UPR activ 0, B2AR ag 1, pCIP destab -7, CHOP inhibitor 8 and UPR XBP1 act 1.
Screening C=CCN(c1ccccc1C(=O)O)S(=O)(=O)/C=C/c1ccccc1 returned Dynein cargo inh 3, CHOP UPR activ -1, B2AR ag -5, pCIP destab -5, CHOP inhibitor 10 and UPR XBP1 act 0.
O=C(Nc1nc2ccccc2s1)C1c2ccccc2Oc2ccccc21 was read as Dynein cargo inh -0.58, CHOP UPR activ -1, B2AR ag 6, pCIP destab -5, CHOP inhibitor 85* and UPR XBP1 act -4.
Screening O=C(Nc1cccc(Cl)c1)Nc1cnccn1 returned CHOP UPR activ 0, B2AR ag -4, pCIP destab 14 and UPR XBP1 act 1.
CCCCOc1ccc(/C=C/C(=O)OCC(=O)NC(=O)NCC(C)C)cc1OCC was read as Dynein cargo inh -0.54, CHOP UPR activ 1, B2AR ag 0, pCIP destab -11, CHOP inhibitor 72* and UPR XBP1 act -3.
Screening Cc1ccc2nc(NC(=O)c3ccc(S(=O)(=O)N4CCCc5ccccc54)cc3)sc2c1 returned Dynein cargo inh -0.00026, CHOP UPR activ 11, B2AR ag 2, pCIP destab -11, CHOP inhibitor 76* and UPR XBP1 act 3.
`COc1ccc(CCC(=O)NNC(=O)c2ccc(OC)cc2)cc1` gave CHOP UPR activ 2, B2AR ag 1, pCIP destab -15 and UPR XBP1 act 1.
Screening CN(c1ccccc1C(=O)Nc1ccc2ccccc2c1)S(C)(=O)=O returned CHOP UPR activ 0, B2AR ag 8 and UPR XBP1 act -1.
Screening COC(=O)c1ccc(CS(=O)(=O)c2ccc(F)cc2)o1 returned CHOP UPR activ -1, B2AR ag 0, pCIP destab 3 and UPR XBP1 act 0.
For O=[N+]([O-])c1cccc(Cl)c1NCCNc1ncc(C(F)(F)F)cc1Cl the results were Dynein cargo inh -0.43, CHOP UPR activ 0, B2AR ag -7, pCIP destab 0, CHOP inhibitor 79* and UPR XBP1 act 2.
CC1CCN(Cc2c(C(=O)N/N=C/c3cc(Br)ccc3O)nnn2-c2nonc2N)CC1 was read as CHOP UPR activ -2, B2AR ag 2, pCIP destab 5 and UPR XBP1 act 1.

High-throughput results (PubChem)
